Measurements from ChEMBL document CHEMBL4184148 (Bioorg Med Chem Lett, 2017).

Key:
[1] = target: Protein kinase C iota type (Homo sapiens) (UniProt P41743); experiment: Binding affinity to wild-type human partial length PRKCI (H215 to V587 residues) expressed in HEK293 cells at 1 uM by Kinomescan method relative to control; type: cell-based
[2] = target: Testis-specific serine/threonine-protein kinase 1 (Homo sapiens) (UniProt Q9BXA7); experiment: Binding affinity to wild-type human full length TSSK1B (M1 to Q367 residues) expressed in Escherichia coli BL21 at 1 uM by Kinomescan method relative to control
Sequence of Testis-specific serine/threonine-protein kinase 1 (Homo sapiens) (Q9BXA7 whole entry, the tested form may be a part): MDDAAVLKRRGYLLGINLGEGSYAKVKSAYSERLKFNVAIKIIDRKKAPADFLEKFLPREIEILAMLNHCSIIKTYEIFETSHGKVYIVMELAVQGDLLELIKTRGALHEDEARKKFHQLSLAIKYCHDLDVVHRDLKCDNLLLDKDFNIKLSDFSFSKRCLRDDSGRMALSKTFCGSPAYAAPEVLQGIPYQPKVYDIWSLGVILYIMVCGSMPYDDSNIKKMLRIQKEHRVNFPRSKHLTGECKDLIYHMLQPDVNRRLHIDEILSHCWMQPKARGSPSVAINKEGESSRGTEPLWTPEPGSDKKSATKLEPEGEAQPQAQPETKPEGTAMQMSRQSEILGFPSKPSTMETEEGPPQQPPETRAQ
How it was run: (§1)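 Kinome-wide competition binding panel run by an outside provider, with each compound tested at a single concentration. Activity is read against the kinase panel.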

[3] = target: Cyclin-G-associated kinase (Homo sapiens) (UniProt O14976); experiment: Binding affinity to wild-type human partial length GAK (G13 to Y338 residues) expressed in Escherichia coli BL21 at 1 uM by Kinomescan method relative to control
[4] = target: Calcium/calmodulin-dependent protein kinase kinase 2 (Homo sapiens) (UniProt Q96RR4); experiment: Binding affinity to wild-type human partial length CAMKK2 (D65 to V471 residues) expressed in Escherichia coli BL21 at 1 uM by Kinomescan method relative to control
Sequence of Calcium/calmodulin-dependent protein kinase kinase 2 (Homo sapiens) (Q96RR4 2-588 limits assumed): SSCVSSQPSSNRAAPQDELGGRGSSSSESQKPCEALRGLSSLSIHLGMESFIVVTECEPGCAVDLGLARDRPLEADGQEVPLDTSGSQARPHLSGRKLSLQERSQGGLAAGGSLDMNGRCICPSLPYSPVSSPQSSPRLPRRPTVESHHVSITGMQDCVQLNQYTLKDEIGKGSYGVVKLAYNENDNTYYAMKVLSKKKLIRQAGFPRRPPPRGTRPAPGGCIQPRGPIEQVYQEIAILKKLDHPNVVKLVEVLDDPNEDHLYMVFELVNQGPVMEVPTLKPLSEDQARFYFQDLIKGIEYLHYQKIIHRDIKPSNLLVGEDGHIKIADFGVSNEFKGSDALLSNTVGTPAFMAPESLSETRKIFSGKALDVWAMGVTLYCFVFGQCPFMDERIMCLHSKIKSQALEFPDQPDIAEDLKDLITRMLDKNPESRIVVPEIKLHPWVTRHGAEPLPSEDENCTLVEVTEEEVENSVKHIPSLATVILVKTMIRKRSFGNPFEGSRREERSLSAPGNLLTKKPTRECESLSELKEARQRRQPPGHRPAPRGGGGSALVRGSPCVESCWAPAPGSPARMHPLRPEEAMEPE

[5] = target: Fibroblast growth factor receptor 1 (Homo sapiens) (UniProt P11362); experiment: Binding affinity to wild-type human partial length FGFR1 (P357 to V669 residues) expressed in Escherichia coli BL21 at 1 uM by Kinomescan method relative to control
[6] = target: Dual specificity mitogen-activated protein kinase kinase 2 (Homo sapiens) (UniProt P36507); experiment: Binding affinity to wild-type human full length MEK2 (M1 to V400 residues) expressed in HEK293 cells at 1 uM by Kinomescan method relative to control; type: cell-based
How it was run: (§2)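 Run as one kinome-wide competition binding panel with each compound at a single fixed concentration. Results were plotted as a kinome-wide selectivity map.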

[7] = target: Ribosomal protein S6 kinase alpha-6 (Homo sapiens) (UniProt Q9UK32); experiment: Binding affinity to wild-type human partial length C-terminal RSK4 kinase domain 2 (I401 to Y711 residues) expressed in Escherichia coli BL21 at 1 uM by Kinomescan method relative to control
[8] = target: Protein-tyrosine kinase 6 (Homo sapiens) (UniProt Q13882); experiment: Binding affinity to wild-type human partial length BRK (L166 to T451 residues) expressed in Escherichia coli BL21 at 1 uM by Kinomescan method relative to control
Sequence of Protein-tyrosine kinase 6 (Homo sapiens) (Q13882 whole entry, looked up, the tested form may be a part): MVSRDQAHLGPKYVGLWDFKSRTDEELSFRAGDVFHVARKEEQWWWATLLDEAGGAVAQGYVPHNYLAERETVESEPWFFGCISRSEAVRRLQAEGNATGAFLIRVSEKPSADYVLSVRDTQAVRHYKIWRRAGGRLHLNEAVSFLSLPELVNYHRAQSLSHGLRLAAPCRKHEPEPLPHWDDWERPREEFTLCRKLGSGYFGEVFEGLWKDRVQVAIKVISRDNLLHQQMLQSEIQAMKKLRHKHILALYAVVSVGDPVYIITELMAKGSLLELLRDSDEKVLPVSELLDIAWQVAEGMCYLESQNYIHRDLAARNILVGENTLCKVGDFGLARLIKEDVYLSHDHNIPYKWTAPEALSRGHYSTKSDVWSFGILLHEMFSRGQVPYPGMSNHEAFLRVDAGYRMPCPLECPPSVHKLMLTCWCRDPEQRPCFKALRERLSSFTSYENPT

[9] = target: Serine/threonine-protein kinase STK11 (Homo sapiens) (UniProt Q15831); experiment: Binding affinity to wild-type human full length LKB1 (M1 to Q433 residues) expressed in Escherichia coli BL21 at 1 uM by Kinomescan method relative to control; how it was run: as §2
[10] = target: CDK4/Cyclin D3 (Homo sapiens) (UniProt P11802+P30281); experiment: Binding affinity to wild-type human full length CDK4/cyclinD3 (M1 to E303 residues) expressed in HEK293 cells at 1 uM by Kinomescan method relative to control; type: cell-based
[11] = target: Transient receptor potential cation channel subfamily M member 6 (Homo sapiens) (UniProt Q9BX84); experiment: Binding affinity to wild-type human partial length TRPM6 (Q1723 to I1998 residues) expressed in HEK293 cells at 1 uM by Kinomescan method relative to control; type: cell-based
[12] = target: Serine/threonine-protein kinase MAK (Homo sapiens) (UniProt P20794); experiment: Binding affinity to wild-type human partial length MAK (M1 to P314 residues) expressed in Escherichia coli BL21 at 1 uM by Kinomescan method relative to control
[13] = target: Serine/threonine-protein kinase SIK3 (Homo sapiens) (UniProt Q9Y2K2); experiment: Binding affinity to wild-type human partial length QSK (A90 to L395 residues) expressed in HEK293 cells at 1 uM by Kinomescan method relative to control; type: cell-based
Sequence of Serine/threonine-protein kinase SIK3 (Homo sapiens) (Q9Y2K2 whole entry, looked up, the tested form may be a part): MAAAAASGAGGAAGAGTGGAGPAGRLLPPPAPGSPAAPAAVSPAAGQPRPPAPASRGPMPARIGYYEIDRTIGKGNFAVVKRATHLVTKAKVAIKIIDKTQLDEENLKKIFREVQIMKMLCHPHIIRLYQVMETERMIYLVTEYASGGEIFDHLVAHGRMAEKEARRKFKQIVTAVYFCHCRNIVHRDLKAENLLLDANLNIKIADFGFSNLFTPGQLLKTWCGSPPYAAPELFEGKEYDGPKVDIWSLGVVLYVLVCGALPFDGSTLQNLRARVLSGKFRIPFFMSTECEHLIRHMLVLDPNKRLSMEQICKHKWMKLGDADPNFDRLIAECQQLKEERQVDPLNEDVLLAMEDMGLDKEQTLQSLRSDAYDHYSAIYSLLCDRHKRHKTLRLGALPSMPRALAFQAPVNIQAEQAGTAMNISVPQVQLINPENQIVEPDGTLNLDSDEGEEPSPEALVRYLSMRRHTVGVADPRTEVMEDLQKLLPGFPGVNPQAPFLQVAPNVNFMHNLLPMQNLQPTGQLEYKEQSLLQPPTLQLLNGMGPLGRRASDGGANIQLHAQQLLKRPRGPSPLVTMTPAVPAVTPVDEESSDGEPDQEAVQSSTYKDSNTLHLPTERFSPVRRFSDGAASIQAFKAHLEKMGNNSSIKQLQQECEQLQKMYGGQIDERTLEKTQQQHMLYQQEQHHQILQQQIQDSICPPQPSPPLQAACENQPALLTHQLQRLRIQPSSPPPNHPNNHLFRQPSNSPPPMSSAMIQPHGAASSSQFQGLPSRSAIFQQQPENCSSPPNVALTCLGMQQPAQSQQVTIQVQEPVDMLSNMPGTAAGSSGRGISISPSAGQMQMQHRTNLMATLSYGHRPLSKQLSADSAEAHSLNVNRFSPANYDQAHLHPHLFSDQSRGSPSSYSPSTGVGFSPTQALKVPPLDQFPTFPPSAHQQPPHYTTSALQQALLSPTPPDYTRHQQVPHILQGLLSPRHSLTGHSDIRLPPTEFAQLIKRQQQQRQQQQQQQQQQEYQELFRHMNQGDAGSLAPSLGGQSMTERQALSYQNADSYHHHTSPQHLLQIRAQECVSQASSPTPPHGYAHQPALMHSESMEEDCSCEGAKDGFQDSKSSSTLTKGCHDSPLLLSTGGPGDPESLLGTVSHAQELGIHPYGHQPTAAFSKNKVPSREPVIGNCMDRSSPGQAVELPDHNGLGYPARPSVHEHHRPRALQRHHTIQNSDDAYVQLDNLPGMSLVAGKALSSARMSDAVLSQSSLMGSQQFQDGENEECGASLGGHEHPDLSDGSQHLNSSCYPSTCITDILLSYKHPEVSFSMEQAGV

[14] = tested on: Tyrosine-protein kinase ABL1 (Homo sapiens), P00519 [T315I]; experiment: Binding affinity to human phosphorylated ABL1 T315I mutant (S229 to K512 residues) expressed in HEK293 cells at 1 uM by Kinomescan method relative to control; type: cell-based
[15] = target: Serine/threonine-protein kinase/endoribonuclease IRE1 (Homo sapiens) (UniProt O75460); experiment: Binding affinity to wild-type human partial length ERN1 (S551 to E852 residues) expressed in HEK293 cells at 1 uM by Kinomescan method relative to control; type: cell-based
[16] = target: Macrophage colony-stimulating factor 1 receptor (Homo sapiens) (UniProt P07333); experiment: Binding affinity to wild-type human partial length autoinhibited CSF1R (Y538 to S939 residues) expressed in HEK293 cells at 1 uM by Kinomescan method relative to control; type: cell-based; design: scale not given: the % may be the effect or the level left
[17] = target: Dual specificity protein kinase CLK2 (Homo sapiens) (UniProt P49760); experiment: Binding affinity to wild-type human partial length CLK2 (D144 to R498 residues) expressed in Escherichia coli BL21 at 1 uM by Kinomescan method relative to control
Sequence of Dual specificity protein kinase CLK2 (Homo sapiens) (P49760 whole entry, looked up, the tested form may be a part): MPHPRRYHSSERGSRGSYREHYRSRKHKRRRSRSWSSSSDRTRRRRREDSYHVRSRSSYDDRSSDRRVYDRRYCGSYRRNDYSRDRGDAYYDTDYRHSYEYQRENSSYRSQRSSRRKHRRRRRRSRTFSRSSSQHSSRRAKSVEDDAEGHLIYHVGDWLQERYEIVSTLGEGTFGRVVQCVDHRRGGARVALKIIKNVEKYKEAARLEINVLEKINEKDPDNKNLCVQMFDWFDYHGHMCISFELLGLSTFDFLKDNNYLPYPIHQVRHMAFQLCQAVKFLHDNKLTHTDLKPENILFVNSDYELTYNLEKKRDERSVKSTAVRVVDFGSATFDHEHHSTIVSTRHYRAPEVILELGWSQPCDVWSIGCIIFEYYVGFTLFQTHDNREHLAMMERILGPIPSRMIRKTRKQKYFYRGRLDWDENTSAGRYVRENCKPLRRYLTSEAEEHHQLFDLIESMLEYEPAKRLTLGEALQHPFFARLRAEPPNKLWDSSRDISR

[18] = target: Activin receptor type-1 (Homo sapiens) (UniProt Q04771); experiment: Binding affinity to wild-type human ACVR1 (C188 to C509 residues) expressed in Escherichia coli BL21 at 1 uM by Kinomescan method relative to control
[19] = target: Wee1-like protein kinase 2 (Homo sapiens) (UniProt P0C1S8); experiment: Binding affinity to wild-type human partial length WEE2 (M204 to K492 residues) expressed in Escherichia coli BL21 at 1 uM by Kinomescan method relative to control
Sequence of Wee1-like protein kinase 2 (Homo sapiens) (P0C1S8 whole entry, looked up, the tested form may be a part): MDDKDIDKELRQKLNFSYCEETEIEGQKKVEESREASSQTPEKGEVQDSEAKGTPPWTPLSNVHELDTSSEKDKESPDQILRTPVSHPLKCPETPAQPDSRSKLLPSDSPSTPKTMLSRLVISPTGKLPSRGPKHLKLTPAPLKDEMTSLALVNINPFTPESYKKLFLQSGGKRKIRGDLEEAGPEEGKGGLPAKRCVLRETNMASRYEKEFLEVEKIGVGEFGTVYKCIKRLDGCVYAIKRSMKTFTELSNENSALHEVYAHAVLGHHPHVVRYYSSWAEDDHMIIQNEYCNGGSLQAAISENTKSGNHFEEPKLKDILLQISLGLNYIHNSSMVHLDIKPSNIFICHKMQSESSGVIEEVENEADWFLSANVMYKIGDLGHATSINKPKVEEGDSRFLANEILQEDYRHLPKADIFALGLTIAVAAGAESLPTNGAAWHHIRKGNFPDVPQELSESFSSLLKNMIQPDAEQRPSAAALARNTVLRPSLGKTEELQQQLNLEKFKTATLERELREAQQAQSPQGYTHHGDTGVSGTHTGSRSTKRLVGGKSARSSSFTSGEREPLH

[20] = target: Ribosomal protein S6 kinase alpha-3 (Homo sapiens) (UniProt P51812); experiment: Binding affinity to wild-type human partial length N-terminal RSK3 kinase domain 1 (M1 to Q385 residues) expressed in Escherichia coli BL21 at 1 uM by Kinomescan method relative to control
[21] = target: Death-associated protein kinase 1 (Homo sapiens) (UniProt P53355); experiment: Binding affinity to wild-type human partial length DAPK1 (M1 to F296 residues) expressed in Escherichia coli BL21 at 1 uM by Kinomescan method relative to control
[22] = target: Receptor tyrosine-protein kinase erbB-3 (Homo sapiens) (UniProt P21860); experiment: Binding affinity to wild-type human partial length ERBB3 (G684 to A987 residues) expressed in HEK293 cells at 1 uM by Kinomescan method relative to control; type: cell-based
[23] = target: Serine/threonine-protein kinase Nek7 (Homo sapiens) (UniProt Q8TDX7); experiment: Binding affinity to wild-type human full length NEK7 (M1 to S302 residues) expressed in Escherichia coli BL21 at 1 uM by Kinomescan method relative to control; how it was run: as §1
Sequence of Serine/threonine-protein kinase Nek7 (Homo sapiens) (Q8TDX7 whole entry, looked up, the tested form may be a part): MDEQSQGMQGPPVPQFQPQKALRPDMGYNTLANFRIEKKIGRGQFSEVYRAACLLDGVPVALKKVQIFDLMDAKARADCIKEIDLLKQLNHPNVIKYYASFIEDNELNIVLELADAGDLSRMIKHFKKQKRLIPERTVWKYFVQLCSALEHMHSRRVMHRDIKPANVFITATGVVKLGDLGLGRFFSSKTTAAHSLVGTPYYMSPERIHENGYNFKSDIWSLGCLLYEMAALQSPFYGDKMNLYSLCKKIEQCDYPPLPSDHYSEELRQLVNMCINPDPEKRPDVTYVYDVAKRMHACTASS

[24] = target: Tyrosine-protein kinase Lck (Homo sapiens) (UniProt P06239); experiment: Binding affinity to wild-type human partial length LCK (R207 to P509 residues) expressed in Escherichia coli BL21 at 1 uM by Kinomescan method relative to control
[25] = target: Activin receptor type-1B (Homo sapiens) (UniProt P36896); experiment: Binding affinity to wild-type human ACVR1B (S187 to I505 residues) expressed in Escherichia coli BL21 at 1 uM by Kinomescan method relative to control

Sequence of Protein kinase C iota type (Homo sapiens) (P41743 whole entry, the tested form may be a part): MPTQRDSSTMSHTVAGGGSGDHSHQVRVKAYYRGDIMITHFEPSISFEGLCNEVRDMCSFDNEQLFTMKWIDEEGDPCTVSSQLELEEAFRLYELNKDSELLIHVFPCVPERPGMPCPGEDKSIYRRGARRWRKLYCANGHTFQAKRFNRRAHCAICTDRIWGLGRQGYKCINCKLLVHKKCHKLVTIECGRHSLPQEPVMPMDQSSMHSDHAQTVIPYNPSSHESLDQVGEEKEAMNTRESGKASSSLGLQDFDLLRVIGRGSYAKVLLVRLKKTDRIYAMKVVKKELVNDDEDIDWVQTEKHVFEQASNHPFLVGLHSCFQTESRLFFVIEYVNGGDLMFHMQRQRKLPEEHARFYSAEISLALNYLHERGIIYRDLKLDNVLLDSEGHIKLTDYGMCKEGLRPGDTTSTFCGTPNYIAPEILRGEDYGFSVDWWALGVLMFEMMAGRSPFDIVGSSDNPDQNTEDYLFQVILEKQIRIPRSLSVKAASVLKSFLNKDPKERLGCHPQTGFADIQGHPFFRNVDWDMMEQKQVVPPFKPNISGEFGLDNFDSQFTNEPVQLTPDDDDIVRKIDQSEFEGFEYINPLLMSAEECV

| SMILES | Activity [1] | Activity [2] | Activity [3] | Activity [4] | Activity [5] | Activity [6] | Activity [7] | Activity [8] | Activity [9] | Activity [10] | Activity [11] | Activity [12] | Activity [13] | Activity [14] | Activity [15] | Activity [16] | Activity [17] | Activity [18] | Activity [19] | Activity [20] | also measured |
| --- | --- | --- | --- | --- | --- | --- | --- | --- | --- | --- | --- | --- | --- | --- | --- | --- | --- | --- | --- | --- | --- |
| CCC(=O)Nc1ccc(C(=O)Nc2ccc(Nc3ncc4c(n3)N(C)c3ccc(C)cc3C(=O)N4C)cc2)cc1 | 66% | 89% | 99% | 89% | 82% | 72% | 100% | 100% | 94% | 85% | 100% | 100% | 100% | 100% | 100% | 65% | 88% | 80% | 97% | 85% | Activity [21]: 90%; Activity [22]: 85%; Activity [23]: 95%; Activity [24]: 86%; Activity [25]: 100% |
| C=CC(=O)Nc1ccc(C(=O)Nc2ccc(Nc3ncc4c(n3)N(C)c3ccc(C)cc3C(=O)N4C)cc2)cc1 | 87% | 100% | 82% | 92% | 84% | 86% | 100% | 99% | 93% | 100% | 96% | 78% | 88% | 99% | 87% | 100% | 99% | 93% | 100% | 89% | Activity [21]: 100%; Activity [22]: 81%; Activity [23]: 100%; Activity [24]: 90%; Activity [25]: 85% |
